Reference: article PMC3241894 (ACS chemical biology, 2011)

Tests used:
HeLa cells = assay: Hsp90 over-expression experiments, cell survival; assay type: cell-based; conditions: pCMV-Hsp90 vs pCMV control, compound 1 50 µM, 2 5 µM, 17-AAG 100 nM
Summary of the method: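 HeLa cells (~30% confluent) were co-transfected by PolyFect with HSP90α and HSP90β plasmids (0.5 µg each) or empty pCMV (1 µg). Hsp90 overexpression was checked by Western blot. After 24 h, cells received DMSO (control), test compound (50 or 5 µM) or 17-AAG (100 nM), and survival was read by CCK-8. Three repeats, mean ± SEM.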

[1] = system: FKBP52 and Hsp90 binding interaction; assay: pure protein binding assay FKBP52 and Hsp90; parameters: species or system human; conditions: 100 nM Hsp90, 50 nM GST-FKBP52, 0–10 µM compound
[2] = system: FKBP38 and Hsp90 binding interaction; assay: pure protein binding assay FKBP38 and Hsp90; parameters: species or system human; conditions: 100 nM Hsp90, 50 nM GST-FKBP38, 0–10 µM compound
Hsp70 = Hsp70 up-regulation in compound-treated cells; assay type: cell-based; conditions: HCT-116 cells, 24 hours
Summary of the method: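 HCT-116 cells exposed for 24 h to test compound (0–25 µM), or to 17-AAG (0–200 nM) as reference Hsp90 inhibitor. Cells were then harvested and lysed, and lysates probed for Hsp70 by Western blot with GAPDH as loading control. Experiments were repeated three times, reported as mean ± SEM, and compared by unpaired t-test.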

## C=CCNC1=C2C[C@@H](C)C[C@H](OC)[C@H](O)[C@@H](C)/C=C(\C)[C@H](OC(N)=O)[C@@H](OC)/C=C\C=C(/C)C(=O)NC(=CC1=O)C2=O [17-AAG, 17-(allylamino)-17-demethoxygeldanamycin]
HeLa cells
  cytotoxic effect on Hsp90 over-expressing cells relative to control cells: also true
[1]
  inhibition of binding between Hsp90 and FKBP52: do not affect
[2]
  inhibition of binding between Hsp90 and FKBP38: do not affect
Hsp70
  Hsp70 up-regulation over control: 100%
